Experimental data published in ChEMBL document CHEMBL1151434 (Antimicrob Agents Chemother, 2007).
Converted amounts (≈) assume the structure as drawn.

Assays:
Chlamydia trachomatis [1] = experiment: Antibacterial activity against azithromycin-tolerant 0.01 MOI Chlamydia trachomatis L2AZM#23 harboring mutation in bacterial ribosomal protein L4 infected in mouse L2 cells treated 2 hrs after infection measured on day 7 by plaque assay; type: functional
Summary of the method: (§1)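 Susceptibility measured in a plaque assay on confluent mouse fibroblast L2 cell monolayers in 60-mm dishes. The inoculum was 10^5 chlamydial PFU, equal to an MOI of 0.01. MIC was taken as the drug concentration that inhibited development of these 10^5 PFU.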

Chlamydia psittaci 6BC = experiment: Antibacterial activity against 0.01 MOI wild type Chlamydia psittaci 6BC BCRB infected in mouse L2 cells treated 2 hrs after infection measured on day 7 by plaque assay; type: functional; summary of the method: as §1
Chlamydia trachomatis [2] = experiment: Antibacterial activity against 0.01 MOI wild type Chlamydia trachomatis L2/LGV/434/Bu infected in mouse L2 cells treated 2 hrs after infection measured on day 7 by plaque assay; type: functional; summary of the method: as §1
Chlamydia trachomatis [3] = experiment: Antibacterial activity against azithromycin-tolerant 0.01 MOI Chlamydia trachomatis L2AZM#31 harboring mutation in bacterial ribosomal protein L4 infected in mouse L2 cells treated 2 hrs after infection measured on day 7 by plaque assay; type: functional; summary of the method: as §1
[4] = Biodistribution in healthy human epithelial lining fluid assessed as drug accumulation at 500 mg; type: ADME, organism-based; conditions: in vivo

| Compound | MIC (Chlamydia trachomatis [1]) [µg/mL] | MIC (Chlamydia psittaci 6BC) [µg/mL] | MIC (Chlamydia trachomatis [2]) [µg/mL] | MIC (Chlamydia trachomatis [3]) [µg/mL] | Drug uptake [4] [µg/mL] |
| --- | --- | --- | --- | --- | --- |
| CC[C@H]1OC(=O)[C@H](C)[C@@H](O[C@H]2C[C@@](C)(OC)[C@@H](O)[C@H](C)O2)[C@H](C)[C@@H](O[C@@H]2O[C@H](C)C[C@H](N(C)C)[C@H]2O)[C@](C)(O)C[C@@H](C)C(=O)[C@H](C)[C@@H](O)[C@]1(C)O [ERYTHROMYCIN] | 0.8 (≈ 1.09 µM) | 0.2 (≈ 0.273 µM) | 0.2 (≈ 0.273 µM) | 0.8 (≈ 1.09 µM) | – |
| CC[C@H]1OC(=O)[C@H](C)[C@@H](O[C@H]2C[C@@](C)(OC)[C@@H](O)[C@H](C)O2)[C@H](C)[C@@H](O[C@@H]2O[C@H](C)C[C@H](N(C)C)[C@H]2O)[C@](C)(O)C[C@@H](C)CN(C)[C@H](C)[C@@H](O)[C@]1(C)O [AZITHROMYCIN] | 0.8 (≈ 1.07 µM) | 0.1 (≈ 0.134 µM) | 0.1 (≈ 0.134 µM) | 0.8 (≈ 1.07 µM) | 2 |
| SPIRAMYCIN | 4 | 1 | 0.8 | 4 | – |
| O=C(N[C@H](CO)[C@H](O)c1ccc([N+](=O)[O-])cc1)C(Cl)Cl [CHLORAMPHENICOL] | 0.4 (≈ 1.24 µM) | – | 0.4 (≈ 1.24 µM) | 0.4 (≈ 1.24 µM) | – |
| CO[C@@H]1[C@@H](O[C@@H]2O[C@H](C)[C@@H](O[C@H]3C[C@@](C)(O)[C@@H](OC(=O)CC(C)C)[C@H](C)O3)[C@H](N(C)C)[C@H]2O)[C@@H](CC=O)C[C@@H](C)[C@@H](O)/C=C/C=C/C[C@@H](C)OC(=O)C[C@H]1OC(C)=O [JOSAMYCIN] | 0.2 (≈ 0.242 µM) | 0.05 (≈ 0.0604 µM) | 0.05 (≈ 0.0604 µM) | 0.2 (≈ 0.242 µM) | – |
| CCC[C@@H]1C[C@@H](C(=O)N[C@@H]([C@H]2O[C@H](SC)[C@H](O)[C@@H](O)[C@H]2O)[C@H](C)Cl)N(C)C1 [CLINDAMYCIN] | 0.5 (≈ 1.18 µM) | 0.4 (≈ 0.941 µM) | 0.125 (≈ 0.294 µM) | 0.5 (≈ 1.18 µM) | – |
